Experimental data reported in ChEMBL document CHEMBL1828568, “Novel imaging agents for β-amyloid plaque based on the N-benzoylindole core” (Bioorg Med Chem Lett, 2011).
Calls of active or inactive are those of the source. No cut-off for these calls is given here.

Assays:
[1] = Displacement of [125I]TZDM from amyloid beta (1 to 40) aggregates after 2 hrs by gamma counting
In short: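 Competition binding against [125I]TZDM as radiolabeled standard, using Aβ1–40 aggregates; run in triplicate, results as mean ± SD.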

Mus musculus [2] = organism: Mus musculus; experiment: Binding affinity to beta-amyloid plaque in APP/PS1 transgenic mouse C57 brain after 20 mins by autoradiography; format: tissue-based; conditions: tested as the 125I-labelled form
In short: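 In vitro autoradiography of brain sections from AD model mice (C57, APP/PS1), labeled with the 125I-iodinated tracer.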

Mus musculus [3] = organism: Mus musculus; experiment: Binding affinity to beta-amyloid plaque in APP/PS1 transgenic mouse C57 brain after 20 mins by fluorescent staining with thioflavin-S; format: tissue-based; conditions: tested as the 125I-labelled form

Ki [1] [nM] | Activity (Mus musculus [2]) | Activity (Mus musculus [3]) | SMILES
36.4 |  |  | O=C(/C=C/c1ccccc1)n1ccc2cc(Cl)ccc21
27.3 |  |  | COc1ccc(/C=C/C(=O)n2ccc3ccccc32)cc1
8.4 | Active | Active | O=C(/C=C/c1ccccc1)n1ccc2cc(I)ccc21
